The values that follow come from PubChem BioAssay.

A number with no mark means an inactive call. Results filed as inconclusive are left out. The source made the active and inactive calls.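 The calls were made as follows, unless noted: active = inhibition over a set limit, the all-compound mean plus 3 SD, in both replicate runs; inconclusive = over that limit in just one replicate run; inactive = at or under that limit in both runs.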

The nature of test [1]: S. cerevisiae growth inhibition in permissive medium (OD615), pilot counter-assay for S. cerevisiae lifespan shortening project, permissive growth control (AID 705;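 active = growth inhibition above 25% in both replicates, a cutoff set 3 SD above the mean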). The settings on record: OD615, 24 h, at 10 µM, active compounds read high. The method, boiled down: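 System: Engineered DeaD yeast | Buffer or medium: SC raffinose/galactose permissive medium | Doses: 10 µM single dose, 0.25% DMSO | Times: 24 h exposure, 30 °C | Measured by: OD615 turbidity read | Read-out: Yeast growth inhibition indicated by reduced 24 h OD615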

The nature of test [2]: S. cerevisiae growth inhibition in restrictive medium, OD615, pilot screen, restrictive growth control, yeast lifespan reduction project (AID 706;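 active = growth inhibition above a set limit, 3 SD over mean compound inhibition, in both replicates, cut at about 43% in these data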;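 also: modified DeaD lifespan yeast strain shifted to restrictive glucose medium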). The settings on record: OD615, 48 h, at 10 µM, active compounds read high. The method, boiled down: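 Assay system: engineered S. cerevisiae DeaD strain; Buffer or medium: CSMM-D glucose medium; Dosing: 10 µM compound, 0.25% DMSO; Times: cell pre-growth 4 h, compound exposure 48 h, 30 °C; Detection: absorbance (optical density) measured at 615 nm.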

The nature of test [3]: doxorubicin toxicity protection in MRP-1 cells – H69AR cells, CellTiter-Glo, duplicate, MRP-1 activator project, pilot screen (AID 807;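 active = viability increase at or above a cutoff of the median across tested compounds plus 3 SD, cut at about 8.5% in these data, passing the limit was not always enough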;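 also: compound pretreatment 18-22 h then 72 h combined with doxorubicin; 0% = doxorubicin alone and 100% = vehicle without doxorubicin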). The settings on record: H69AR viability with doxorubicin, CellTiter-Glo luminescence; at 10 µM; active compounds read high. In general terms: Cellular ATP, detected with luciferase, serves as a proxy for viable cell number.
The nature of test [4]: viability of HCT116 without oncogenic beta-catenin – human colon tumor cells, pilot screen (AID 823;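 active = cell viability at or below a set limit in both duplicate runs, the limit being the all-compound median minus 4 SD, cut at about 23% in these data, passing the limit was not always enough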;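 also: 0% = wells killed by 20 µM Hyamine and 100% = untreated DMSO cell wells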). The settings on record: HCT116 beta-catenin knockout viability, CellTiter-Glo, 60 h; at 10 µM; active compounds read low.
The nature of test [5]: viability of PTEN-null HCT116 cells – cell-based, HCT116 clonal line, CellTiter-Glo, pilot screen (AID 824;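 active = viability at or below 27.92% in each of two runs, the all-compound median minus 4 SD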;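 also: 0% = 20 µM Hyamine control and 100% = vehicle cell control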). The settings on record: HCT116 PTEN-deleted viability, 60 h, at 10 µM, active compounds read low.
Test [6] can be described thus: RAM pathway blockade in budding yeast – dse1pr::URA3 reporter, 5-FOA selection, pilot screen (AID 869).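 Also: 0% = DMSO wells with no growth and 100% = 10 µM 1-NA-PP1 with full growth; RAM network block rescues cells from 5-FOA so hits raise OD615 growth.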 The settings on record: S. cerevisiae dse1pr::URA3 5-FOA growth, OD615, 2 d; at 10 µM; active compounds read high; strain carries analog-sensitive mutant Cbk1 kinase.
Test [7] in a line: RAM signaling pathway blockade in yeast – S. cerevisiae, Pdr1DBD-CYC8 efflux-inhibited sensitized strain, primary screen (AID 1298;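 active = RAM network inhibition above 8.4% in each of two replicates, 3 SD over the compound average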;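 also: 0% = DMSO untreated cells without growth and 100% = 10 µM 1-NA-PP1 full growth; higher means more yeast growth rescued from 5-FOA killing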). The settings on record: S. cerevisiae cbk1-as DSE1-URA3 strain, 5-FOA growth OD615, 2 d; at 50 µM; active compounds read high.

For orientation: viability means a read-out of living cells in per cent, often relative to untreated cells. As a reminder, the inhibition is the relative decrease from the control value, in per cent. `O=C(Nc1c(C(=O)N2CCCCC2)cnn1-c1ccccc1)c1ccccc1`: the growth inhibition was -13.8% in test [1] and -4.25% in test [2]. The viability increase in test [3] is -1.28%. Besides, the results for the viability in test [4] and in test [5] were 105% and 92%, respectively. Also, the inhibition in test [6] was 1.99%. In addition, in test [7], the RAM network inhibition is 2.44%.

As to `N=c1n(-c2ccccc2)c(O)cc(=O)n1-c1ccccc1`, the growth inhibition is -1.26% in test [1] and 1.77% in test [2]. Besides, the viability increase in test [3] is 0.05%. The viability in test [4] is 98.1%; in test [5], 99.5%. Besides, the inhibition in test [6] is 0.73%. Moreover, in test [7], the RAM network inhibition was 6.52%.

With `CCOc1ccc(N(CC(=O)O)S(=O)(=O)c2cccnc2)cc1`, the growth inhibition in test [1] was -0.125%; in test [2], -2.17%. Further, the viability increase in test [3] is 1.18%. Also, the results for the viability in test [4] and in test [5] were 94.4% and 102%, respectively. The inhibition in test [6] is -0.27%. For the same molecule, the RAM network inhibition in test [7] was 7.23%.

Consider `C/C(=C1\SC(N2CCOCC2)=NC1=O)c1ccccc1`, for which the growth inhibition in test [1] was -19.6%; in test [2] it was -10.6%. Besides, in test [3], the viability increase is -2.49%. Also, the viability in test [4] was 97%; in test [5], 102%. Moreover, the inhibition in test [6] was 0.76%. In addition, in test [7], the RAM network inhibition is 1.09%.

In the case of `Cn1c2c(c3ccccc31)CC/C2=N\O`, the figures for the growth inhibition in test [1] and in test [2] were 1.57% and 18.9%, respectively. Besides, the viability increase in test [3] was -0.84%. Moreover, the viability in test [4] was 100%; in test [5], 99%. In addition, the inhibition in test [6] was 1%. The RAM network inhibition in test [7] was 1.01%.

In the case of `Cc1cc(NC(=O)CC(CN(C)S(=O)(=O)c2ccccc2)c2ccccc2)no1` (stereo unspecified), the growth inhibition in test [1] is -7.79%; in test [2] it was -20.5%. Further, the viability increase in test [3] was -4.04%. Further, the viability in test [4] is 89.7%; in test [5] it was 81.3%. For the same molecule, in test [6], the inhibition is 1.59%. Moreover, the RAM network inhibition in test [7] was 3.14%.

On to `COc1cc(Nc2cc(C)nc3nc(C)nn23)cc(OC)c1OC`, for which the growth inhibition in test [1] is 2.3%; in test [2], 6.15%. The viability increase in test [3] was -1.11%. For the same molecule, the viability in test [4] was 95.7%; in test [5], 104%. Further, in test [6], the inhibition is 0.525%. Moreover, the RAM network inhibition in test [7] is 4.23%.

For `CCCCCn1c(N2CCC(Cc3ccccc3)CC2)nc2c1c(=O)[nH]c(=O)n2C`, the growth inhibition was -14.9% in test [1] and -29.9% in test [2]. The viability increase in test [3] was -8.6%. Besides, the viability is 15.1% (active) in test [4] and 12.8% (active) in test [5]. In test [6], the inhibition is 1.22%. In test [7], the RAM network inhibition was 7.3%.

For `CCNc1nc(C)cc(COC)c1C#N`, the results for the growth inhibition in test [1] and in test [2] were -6.41% and -0.29%, respectively. The viability increase in test [3] was -0.27%. The viability was 97.7% in test [4] and 102% in test [5]. For the same molecule, in test [6], the inhibition is 1.4%. Moreover, in test [7], the RAM network inhibition is -0.06%.

On to `Cc1ccc(OCC(O)CN2CCN(CC(O)COc3ccc(C)cc3Cl)CC2)c(Cl)c1` (stereo unspecified), for which the growth inhibition in test [1] is -5.18%; in test [2], -17.4%. Moreover, the viability increase in test [3] is -4.02%. In addition, the viability in test [4] is 77.7%; in test [5], 81.8%. Also, in test [6], the inhibition was 2.03%. In addition, the RAM network inhibition in test [7] was 2.76%.

Regarding `Cc1cc(SCC(=O)OCC(=O)N2CCN(C(=O)c3ccco3)CC2)c(C)cc1Br`, the growth inhibition in test [1] was -2.27%; in test [2] it was 4.81%. For the same molecule, the viability increase in test [3] is -2.19%. For the same molecule, the viability was 91.4% in test [4] and 98.2% in test [5]. Moreover, in test [6], the inhibition was 0.31%. Also, in test [7], the RAM network inhibition was 0.4%.

For `O=C(c1ccc(CN2CCOCC2)cc1)N1CCN(Cc2ccccc2)CC1`, the results for the growth inhibition in test [1] and in test [2] were -15% and -5.85%, respectively. Also, in test [3], the viability increase was 0.28%. In addition, the viability was 97.5% in test [4] and 97.9% in test [5]. Moreover, the inhibition in test [6] is 0.83%. For the same molecule, in test [7], the RAM network inhibition is 12.1%.

In the case of `O=C(O)c1ccc2c(c1)N(Cc1cccc(F)c1)C(=O)CS2`, the growth inhibition in test [1] was 2.4%; in test [2] it was -0.16%. Further, the viability increase in test [3] is 0.93%. Further, the viability in test [4] and in test [5] was 102% each time. Further, the inhibition in test [6] is 0.2%. Further, the RAM network inhibition in test [7] is 1.36%.

With `O=C(O)[C@H](Cc1ccccc1)N1Cc2ccccc2C1=O`, the growth inhibition in test [1] was -4.39%; in test [2], -15%. Further, the viability increase in test [3] was -2.35%. Moreover, the viability in test [4] is 95.3%; in test [5] it was 97.4%. The inhibition in test [6] was 1.4%. The RAM network inhibition in test [7] was 1.15%.

`Cn1c(Cn2c(=O)sc3ccccc32)nnc1SCC(=O)NC1CCCCC1`: the growth inhibition was -17% in test [1] and -24.8% in test [2]. Besides, the viability increase in test [3] is -0.4%. Also, the viability in test [4] is 97.6%; in test [5], 98%. For the same molecule, the inhibition in test [6] is 0.415%. In addition, the RAM network inhibition in test [7] is 1.06%.

For the molecule `CC(=O)C1=C(C)NC(SCC(N)=O)=C(C#N)C1c1cccnc1` (stereo unspecified), the growth inhibition is 6.58% in test [1] and 20.8% in test [2]. In addition, in test [3], the viability increase is 1.67%. The viability in test [4] was 104%; in test [5], 101%. For the same molecule, the inhibition in test [6] is 1.12%. Also, the RAM network inhibition in test [7] is 1.65%.

On to `CCC(=O)Nc1c2c(nn1-c1cccc(Cl)c1)CSC2`, for which the growth inhibition in test [1] was -7.68%; in test [2], -8.67%. The viability increase in test [3] was -1.61%. Besides, the viability in test [4] is 89.7%; in test [5], 86.1%. For the same molecule, in test [6], the inhibition was 2.1%. The RAM network inhibition in test [7] was 1.11%.

Consider `CCOC(=O)C1CCCN(C(=O)N2CCOCC2)C1` (stereo unspecified), for which the results for the growth inhibition in test [1] and in test [2] were -4.19% and -5.3%, respectively. In test [3], the viability increase was -0.82%. For the same molecule, the viability in test [4] was 97.6%; in test [5], 99.1%. The inhibition in test [6] is -0.095%. In addition, the RAM network inhibition in test [7] was 0.21%.
